Assay results: ChEMBL document CHEMBL2069203, “Cytotoxic and antibacterial beilschmiedic acids from a Gabonese species of Beilschmiedia” (J Nat Prod, 2012)
Values after ≈ are worked out from the molar mass of the structure shown. Active and inactive are the calls of the source.

Key:
[1] = tested on: NCI-H460; test: Induction of membrane disruption in human NCI-H460 cells at 20 uM by LDH release assay; format: functional, cell-based
Method in brief: (§1)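 NCI-H460 cells were plated at 1 × 10^4 cells/well in RPMI-1640 with 10% fetal calf serum and attached overnight. Compound or DMSO vehicle was added and incubated 24 or 72 h. Supernatant LDH was measured with the CytoTox 96 kit, absorbance at 490 nm, with kit lysis solution as positive control.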

[2] = tested on: Staphylococcus aureus; test: Antimicrobial activity against methicillin-resistant Staphylococcus aureus isolate 108 incubated for 24 hrs by broth microdilution method; format: functional
Method in brief: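 CLSI broth microdilution on clinical MRSA isolate 108. Overnight trypticase soy broth culture diluted 1:100 in cation-adjusted Mueller-Hinton broth, grown at 37 °C to OD600 0.2, diluted 1:100 again to give 10^6 cfu/mL. Compound in DMSO diluted in medium, tested across a concentration series, 3-6 wells each. Vancomycin positive control. Incubated 24 h at 37 °C. MIC = lowest concentration preventing visible growth.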

[3] = tested on: M14; test: Cytotoxicity against human M14 cells incubated for 72 hrs by MTT assay; format: functional, cell-based
Method in brief: (§2)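 Cells kept in RPMI-1640 with 10% FBS plus L-glutamine and HEPES, seeded at 5 × 10^2 to 5 × 10^4 cells/well and left to adhere overnight. Medium was replaced with DMSO stock diluted in medium at eight concentrations, 2−5 wells each. Camptothecin and vehicle served as controls. After 72 h at 37 °C, 5% CO2, viable cells were read by CellTiter 96 AQueous. IC50 came from dose−response curves.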

[4] = tested on: NCI-H460; test: Cytotoxicity against human NCI-H460 cells incubated for 72 hrs by MTT assay; format: functional, cell-based; method in brief: as §2
[5] = tested on: PC-3; test: Cytotoxicity against human PC3 cells incubated for 72 hrs by MTT assay; format: functional, cell-based; method in brief: as §2
[6] = tested on: NCI-H460; test: Induction of membrane disruption in human NCI-H460 cells at 3 yo 5 fold cytotoxic IC50 level by LDH release assay; format: functional, cell-based; method in brief: as §1
[7] = tested on: NCI-H460; test: Induction of apoptosis in human NCI-H460 cells assessed as caspase 3/7 activation at 26.1uM; format: functional, cell-based
Method in brief: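 NCI-H460 cells were plated at 1 × 10^4 cells/well in RPMI-1640 with 10% fetal calf serum and attached overnight. Compound or DMSO vehicle was added and incubated 24 or 72 h. Caspase 3/7 activity was read by Caspase-Glo 3/7 luminescence, with camptothecin 10 μg/mL as positive control. A result counted as active when caspase exceeded background plus two SD of the negative control without LDH release.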

[8] = Homo sapiens, NCI-H460, 72 h, read-out: IC50

| Compound | Activity [1] | MIC [2] | Activity [3] | IC50 ([4]; nci-h460) | Activity [5] | MIC ([2]; isolate 108, 24 h) [µg/mL] | IC50 [4, 8] [µM] | Activity [6] | Activity [7] |
| --- | --- | --- | --- | --- | --- | --- | --- | --- | --- |
| O=C(O)C1=C[C@@H](O)[C@@H]2C[C@H]3[C@H](CCC/C=C/C=C/c4ccccc4)[C@H]4C=C[C@@H]1[C@@H]2[C@H]43 | inactive | inactive | inactive | Not Active | inactive |  |  |  |  |
| CCCCCCCC[C@@H]1[C@H]2C=C[C@H]3C(C(=O)O)=C[C@H](O)[C@@H]4C[C@@H]1[C@@H]2[C@H]43 [BEILSCHMIEDIC ACID A] |  |  | inactive |  | inactive | 10 (≈ 29 µM) | 6.1 |  |  |
| CCCCCCCC[C@@H]1[C@H]2C=C[C@H]3C(C(=O)O)=C[C@@H](O)[C@@H]4C[C@@H]1[C@@H]2[C@H]43 [BEILSCHMIEDIC ACID C] | inactive | inactive | inactive | Not Active | inactive |  |  |  |  |
| O=C(O)C1=C[C@H](O)[C@@H]2C[C@H]3[C@H](CCC/C=C/C=C/c4ccccc4)[C@H]4C=C[C@@H]1[C@@H]2[C@H]43 [BEILSCHMIEDIC ACID I] |  |  | inactive |  | inactive | 12 (≈ 29.8 µM) | 5.5 | inactive |  |
| O=C(O)C1=C[C@@H](O)[C@@H]2C[C@H]3[C@H](CCCCCc4ccccc4)[C@H]4C=C[C@@H]1[C@@H]2[C@H]43 [BEILSCHMIEDIC ACID K] |  |  | inactive |  | inactive | 11 (≈ 29.1 µM) | 5.9 | inactive |  |
| O=C(O)C1=C[C@@H](O)[C@@H]2C[C@H]3[C@H](C/C=C/C=C/c4ccccc4)[C@H]4C=C[C@@H]1[C@@H]2[C@H]43 [BEILSCHMIEDIC ACID L] |  |  | inactive |  | inactive | 11 (≈ 29.4 µM) | 4.4 | inactive |  |
| O=C(O)C1=C[C@@H](O)[C@@H]2C[C@H]3[C@H](CCC/C=C\C=C\c4ccccc4)[C@H]4C=C[C@@H]1[C@@H]2[C@H]43 [BEILSCHMIEDIC ACID M] |  |  | inactive |  | inactive | 12 (≈ 29.8 µM) | 8.7 | inactive | Active |
| O=C(O)C1=C[C@@H](O)[C@@H]2C[C@H]3[C@H](CCCC4C=CC(c5ccccc5)OO4)[C@H]4C=C[C@@H]1[C@@H]2[C@H]43 (stereo not given in full) [BEILSCHMIEDIC ACID N] |  |  | inactive |  | inactive | 13 (≈ 29.9 µM) | 19 |  |  |
| O=C(O)C1=C[C@@H](O)[C@@H]2C[C@H]3[C@H](CCCc4ccc(-c5ccccc5)o4)[C@H]4C=C[C@@H]1[C@@H]2[C@H]43 [BEILSCHMIEDIC ACID O] | inactive |  | inactive | Not Active | inactive | 13 (≈ 31.2 µM) |  |  |  |
| CC[C@@]1(O)C(=O)OCc2c1cc1n(c2=O)Cc2cc3ccccc3nc2-1 [CAMPTOTHECIN] |  |  |  |  |  |  | 0.003 |  |  |
